# In ChEMBL document CHEMBL1122243, “5-p-benzoquinonyl-2'-deoxyuridine 5'-phosphate: a possible mechanism-based inhibitor of thymidylate synthetase” (J Med Chem, 1983):
# Legend:
# [1] = target: T1, Thymidylate synthase (Lactobacillus casei) (UniProt P00469); assay: Substrate concentration measured for Inactivation of thymidylate synthetase at a dose 0.6, pH 6.8, 30 degrees Centigrade; conditions: Lacticaseibacillus casei
# T1 sequence (whole entry): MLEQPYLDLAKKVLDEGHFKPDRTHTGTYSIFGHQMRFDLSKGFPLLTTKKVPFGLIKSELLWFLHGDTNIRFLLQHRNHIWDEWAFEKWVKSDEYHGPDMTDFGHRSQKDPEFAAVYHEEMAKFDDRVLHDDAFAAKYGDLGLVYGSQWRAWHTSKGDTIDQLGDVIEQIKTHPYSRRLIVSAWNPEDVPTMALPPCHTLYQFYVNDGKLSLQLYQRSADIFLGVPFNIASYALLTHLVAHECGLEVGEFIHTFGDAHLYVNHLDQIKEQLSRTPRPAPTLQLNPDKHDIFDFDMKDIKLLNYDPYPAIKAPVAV
# Method in brief: (§1)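 Thymidylate synthetase from methotrexate-resistant Lactobacillus casei, activated by dialysis against 0.1 M potassium phosphate pH 6.8 with 50 mM mercaptoethanol, then freed of thiol on Sephadex G-25. Enzyme at 0.1–0.4 μM preincubated at 30 °C in 6 mM potassium phosphate pH 6.8, 3 mM MgCl2, 0.12 mM EDTA with inhibitor, with or without substrate for protection. Aliquots were taken over time and assayed.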
# [2] = target: T1, Thymidylate synthase (Lactobacillus casei); assay: Inactivation of thymidylate synthetase measured as kobs at 2.0 pH 30 degrees Celsius temp; conditions: Lacticaseibacillus casei; method in brief: as §1
# [3] = target: T1, Thymidylate synthase (Lactobacillus casei); assay: Substrate concentration measured for Inactivation of thymidylate synthetase at a dose 2.0 pH 6.8, 30 degrees Centigrade; conditions: Lacticaseibacillus casei; method in brief: as §1
# [4] = target: T1, Thymidylate synthase (Lactobacillus casei); assay: Inactivation of thymidylate synthetase measured as kobs at 0.6 pH 30 degrees Celsius temp; conditions: Lacticaseibacillus casei; method in brief: as §1
# [5] = target: T1, Thymidylate synthase (Lactobacillus casei); assay: Inactivation of thymidylate synthetase measured as k2 at 6.8 pH 30 degrees Celsius temp; conditions: Lacticaseibacillus casei
# Method in brief: (§2)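 L. casei (methotrexate-resistant) thymidylate synthetase, activated in 50 mM 2-mercaptoethanol, then freed of thiol on Sephadex G-25 in 0.05 M phosphate pH 6.8; 0.1–0.4 μM enzyme preincubated at 30 °C with inhibitor in 6 mM potassium phosphate pH 6.8, 3 mM MgCl2, 0.12 mM EDTA. Aliquots at 0–50 s assayed 60 s with 50 μM [5-3H]dUMP; ln % activity vs time gives kobs.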
# Thymidylate synthase [6] = target: T2, Thymidylate synthase (Lactobacillus casei, UniProt P00469); assay: Inactivation of thymidylate synthetase measured asKi at 6.8 pH 30 degrees Celsius temp; set-up: species or system Lacticaseibacillus casei; method in brief: as §2
# T2 sequence (P00469 whole entry): T1 sequence (whole entry)
# [7] = target: T1, Thymidylate synthase (Lactobacillus casei); assay: Inactivation of thymidylate synthetase measured as kcat at 6.8 pH 30 degrees Centigrade temp; conditions: Lacticaseibacillus casei; method in brief: as §2
# [8] = target: T1, Thymidylate synthase (Lactobacillus casei); assay: Inactivation of thymidylate synthetase measured as k2 at 7 pH 4 degrees Celsius temp; conditions: Lacticaseibacillus casei
# [9] = target: T1, Thymidylate synthase (Lactobacillus casei); assay: Inactivation of thymidylate synthetase measur as kcat at 6.8 pH 30 degrees Celsius temp; conditions: Lacticaseibacillus casei; method in brief: as §1
# [10] = target: T1, Thymidylate synthase (Lactobacillus casei); assay: Inactivation of thymidylate synthetase measured as k2 at 7 pH 24 degrees Celsius temp; conditions: Lacticaseibacillus casei
# [11] = target: T1, Thymidylate synthase (Lactobacillus casei); assay: Substrate concentration measured for Inactivation of thymidylate synthetase at a dose 5.56, pH 6.8, 30 degrees Centigrade; conditions: Lacticaseibacillus casei; method in brief: as §1
# [12] = target: T1, Thymidylate synthase (Lactobacillus casei); assay: Inactivation of thymidylate synthetase measured as kobs at a dose 10.0, pH 6.8, 30 degrees Centigrade; conditions: Lacticaseibacillus casei; method in brief: as §1
# [13] = target: T1, Thymidylate synthase (Lactobacillus casei); assay: Substrate concentration measured for Inactivation of thymidylate synthetase at a dose 10.0 pH 6.8, 30 degrees Centigrade; conditions: Lacticaseibacillus casei; method in brief: as §1
# [14] = target: T1, Thymidylate synthase (Lactobacillus casei); assay: Inactivation of thymidylate synthetase measured as kobs at a dose 5.56, pH 6.8, 30 degrees Centigrade; conditions: Lacticaseibacillus casei; method in brief: as §1
# Thymidylate synthase [15] = target: T2, Thymidylate synthase; assay: Inactivation of thymidylate synthetase measured as Ki at 6.8 pH 30 degrees Celsius temp; set-up: species or system Lacticaseibacillus casei; method in brief: as §2
# [16] = target: T1, Thymidylate synthase (Lactobacillus casei); assay: Inactivation of thymidylate synthetase measured as kobs at a dose 10.0 pH 6.8, 30 degrees Centigrade; conditions: Lacticaseibacillus casei; method in brief: as §2
# [17] = target: T1, Thymidylate synthase (Lactobacillus casei); assay: Inactivation of thymidylate synthetase measured as kobs at a dose 1.0 pH 6.8, 30 degrees Centigrade; conditions: Lacticaseibacillus casei; method in brief: as §2
# [18] = target: T1, Thymidylate synthase (Lactobacillus casei); assay: Inactivation of thymidylate synthetase measured as kobs at a dose 3.0 pH 6.8, 30 degrees Centigrade; conditions: Lacticaseibacillus casei; method in brief: as §2
# [19] = target: T1, Thymidylate synthase (Lactobacillus casei); assay: Inactivation of thymidylate synthetase measured as kobs at a dose 30.0.0 pH 6.8, 30 degrees Centigrade; conditions: Lacticaseibacillus casei; method in brief: as §2
smiles,measurement,setting,value
O=C1C=CC(=O)C=C1,Substrate,[1],0 µM
same,k obs,[2],0.0126 s⁻¹
same,Substrate,[3],0 µM
same,k obs,[4],0.0025 s⁻¹
O=C(CBr)c1cn(C2CC(O)C(OP(=O)(O)O)O2)c(=O)[nH]c1=O (centres undefined),k2,[5],32000
same,Ki,Thymidylate synthase [6],2000 nM
same,k cat,[7],0.065 s⁻¹
CCN1C(=O)C=CC1=O,k2,[8],13 M⁻¹
O=c1[nH]c(=O)n([C@H]2C[C@H](O)[C@@H](COP(=O)(O)O)O2)cc1[N+](=O)[O-] [5-NITRO-DUMP],k2,[5],300000 M⁻¹ s⁻¹
same,k cat,[9],0.146 s⁻¹
same,Ki,Thymidylate synthase [6],500 nM
NC(=O)CI,k2,[10],7 M⁻¹
O=C1C=CC(=O)C(c2cn([C@H]3C[C@H](O)[C@@H](CO)O3)c(=O)[nH]c2=O)=C1,Substrate,[11],0 µM
same,k obs,[12],0.0048 s⁻¹
same,Substrate,[13],0 µM
same,k obs,[14],0.0029 s⁻¹
O=C(CBr)c1cn([C@H]2C[C@H](O)[C@@H](COP(=O)(O)O)O2)c(=O)[nH]c1=O,k2,[5],600 M⁻¹ s⁻¹
same,k cat,[7],0.0025 s⁻¹
same,Ki,Thymidylate synthase [15],4000 nM
O=C1C=CC(=O)C(c2ccccc2)=C1,k obs,[16],0.025 s⁻¹
same,k2,[5],2600
same,k obs,[17],0.0034 s⁻¹
same,k obs,[18],0.007 s⁻¹
same,k obs,[19],0.078 s⁻¹
